Results published in ChEMBL document CHEMBL1157852, “Modulation of doxorubicin activity in cancer cells by conjugation with fatty acyl and terpenyl hydrazones” (Eur J Med Chem, 2010).
Calls of active or inactive are those of the source. No cut-off for these calls is given here.

Experiments:
[1] = Cytotoxicity against human vinblastine-resistant KBV1 cells after 72 hrs by MTT assay; assay type: functional, cell-based; details: KB-V1, 72 h
Procedure, shortened: (§1)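 MTT assay. Cells seeded and cultured 24 h, then exposed to compound for 24, 48 or 72 h. MTT added to a final 0.05% (HL-60, 518A2) or 0.1% (KB-V1, MCF-7) for 2 h. Formazan dissolved in 10% SDS/DMSO with 0.6% acetic acid; absorbance read at 570 nm against 630 nm background. Viability taken relative to untreated controls (100%). IC50 from concentration-response curves, mean ± SD of four independent experiments.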

[2] = test system: MCF7; assay: Cytotoxicity against human topotecan-resistant MCF7 cells after 24 hrs by MTT assay; assay type: functional, cell-based; details: MCF7, 24 h; procedure, shortened: as §1
[3] = Cytotoxicity against human 518A2 cells after 72 hrs by MTT assay; assay type: functional, cell-based; details: 518A2, 72 h; procedure, shortened: as §1
[4] = test system: MCF7; assay: Cytotoxicity against human topotecan-resistant MCF7 cells after 48 hrs by MTT assay; assay type: functional, cell-based; details: MCF7, 48 h; procedure, shortened: as §1
[5] = Cytotoxicity against human vinblastine-resistant KBV1 cells after 24 hrs by MTT assay; assay type: functional, cell-based; details: KB-V1, 24 h; procedure, shortened: as §1
[6] = Cytotoxicity against human vinblastine-resistant KBV1 cells after 48 hrs by MTT assay; assay type: functional, cell-based; details: KB-V1, 48 h; procedure, shortened: as §1
[7] = test system: MCF7; assay: Cytotoxicity against human topotecan-resistant MCF7 cells after 72 hrs by MTT assay; assay type: functional, cell-based; details: MCF7, 72 h; procedure, shortened: as §1
[8] = Cytotoxicity against human 518A2 cells assessed as increase in ROS production at 5 uM after 24 hrs by NBT reduction assay relative to control; assay type: functional
Procedure, shortened: (§2)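 NBT assay. HL-60 cells (0.5×10⁶/mL) or trypsinised 518A2 cells (5×10⁴/mL) pre-incubated 24 h at 37 °C, then given compound at a final 5 µM for 24 or 72 h. Medium removed; cells incubated with 0.1% NBT for 1 h (HL-60) or 4 h (518A2). Diformazan dissolved in 2 M KOH/DMSO; A630 read against 405 nm. Given as % of untreated controls; double quadruplicates.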

[9] = test system: HL-60; assay: Cytotoxicity against human HL60 cells after 48 hrs by MTT assay; assay type: functional, cell-based; details: HL-60, 48 h; procedure, shortened: as §1
[10] = test system: 518A2; assay: Induction of apoptosis in human 518A2 cells assessed as appearance of intact mitochondria in cytosol at 5 uM after 6 hrs using JC1 dye relative to control; assay type: functional
Procedure, shortened: (§3)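 Mitochondrial membrane potential measured with JC-1. Cells exposed to 5 µM compound for 6 or 18 h, pelleted at 400 g, stained with 0.2× JC-1 at 37 °C for 15 min (HL-60) or 35 min (518A2), washed and resuspended in PBS. Red fluorescence (ex 585/em 590 nm) and green (ex 510/em 527 nm) read; red/green ratio relative to untreated controls (100%). Mean ± SD, four independent experiments.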

[11] = test system: HL-60; assay: Cytotoxicity against human HL60 cells assessed as increase in ROS production at 5 uM after 72 hrs by NBT reduction assay relative to control; assay type: functional; procedure, shortened: as §2
[12] = test system: HL-60; assay: Cytotoxicity against human HL60 cells after 72 hrs by MTT assay; assay type: functional, cell-based; details: HL-60, 72 h; procedure, shortened: as §1
[13] = test system: 518A2; assay: Induction of apoptosis in human 518A2 cells assessed as appearance of intact mitochondria in cytosol at 5 uM after 18 hrs using JC1 dye relative to control; assay type: functional; procedure, shortened: as §3
[14] = Cytotoxicity against human 518A2 cells after 48 hrs by MTT assay; assay type: functional, cell-based; details: 518A2, 48 h; procedure, shortened: as §1
[15] = test system: HL-60; assay: Cytotoxicity against human HL60 cells after 24 hrs by MTT assay; assay type: functional, cell-based; details: HL-60, 24 h; procedure, shortened: as §1
[16] = Cytotoxicity against human 518A2 cells assessed as increase in ROS production at 5 uM after 72 hrs by NBT reduction assay relative to control; assay type: functional; procedure, shortened: as §2
[17] = test system: HL-60; assay: Induction of apoptosis in human HL60 cells assessed as appearance of intact mitochondria in cytosol at 5 uM after 6 hrs using JC1 dye relative to control; assay type: functional; procedure, shortened: as §3
[18] = test system: HL-60; assay: Cytotoxicity against human HL60 cells assessed as increase in ROS production at 5 uM after 24 hrs by NBT reduction assay relative to control; assay type: functional; procedure, shortened: as §2
[19] = test system: HL-60; assay: Induction of apoptosis in human HL60 cells assessed as appearance of intact mitochondria in cytosol at 5 uM after 18 hrs using JC1 dye relative to control; assay type: functional; procedure, shortened: as §3
[20] = Cytotoxicity against human 518A2 cells after 24 hrs by MTT assay; assay type: functional, cell-based; details: 518A2, 24 h; procedure, shortened: as §1
[21] = test system: HL-60; assay: Induction of apoptosis in human HL60 cells assessed as increase of caspase 8 activity at 5 uM after 8 to 18 hrs by luminometric assay; assay type: functional, cell-based
Procedure, shortened: (§4)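 HL-60 leukaemia cells were treated with test compound and sampled at intervals from 1 to 24 h. Protein was measured by Bradford. Caspase-9 (Caspase-Glo 8 for line 1) was read from a luminogenic peptide substrate as relative luminescence.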

[22] = test system: HL-60; assay: Induction of apoptosis in human HL60 cells assessed as increase of caspase 3 activity at 5 uM after 8 to 18 hrs by luminometric assay; assay type: functional, cell-based
Procedure, shortened: (§5)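 HL-60 and 518A2 cells treated with 5 µM compound and sampled at intervals from 1 to 24 h. Lysed in 50 mM Tris-HCl pH 7.4, 150 mM NaCl, 1% Triton X-100 with protease inhibitors for 15 min at 4 °C, spun at 800 g. Protein measured by Bradford. Caspase-3/7, -8 and -9 activities read with luminogenic peptide substrates; reported as relative luminescence.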

[23] = test system: HL-60; assay: Induction of apoptosis in human HL60 cells assessed as DNA ladder formation at 5 uM after 24 hrs by agarose gel electrophoresis; assay type: functional, cell-based
Procedure, shortened: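 HL-60 cells incubated with 5 µM compound for 24 h, then examined for DNA ladder patterns.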

[24] = test system: 518A2; assay: Induction of apoptosis in human 518A2 cells assessed as increase of ratio of Bax to Bcl-2 mRNA expression at 5 uM after 6 to 18 hrs by RT-PCR analysis; assay type: functional, cell-based
Procedure, shortened: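 518A2 cells exposed to 5 µM compound for 6 h or 18 h. bax and bcl-2 mRNA quantified by real-time PCR, normalised to GAPDH, and expressed as the bax/bcl-2 ratio.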

[25] = test system: HL-60; assay: Induction of apoptosis in human HL60 cells assessed as increase of caspase 9 activity at 5 uM measured up to 24 hrs by luminometric assay; assay type: functional, cell-based; procedure, shortened: as §4
[26] = test system: HL-60; assay: Induction of apoptosis in human HL60 cells assessed as increase of ratio of Bax to Bcl-2 mRNA expression at 5 uM after 6 to 18 hrs by RT-PCR analysis; assay type: functional, cell-based
Procedure, shortened: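 Real-time PCR of bax and bcl-2 mRNA in HL-60 cells after 6 h and 18 h exposure to test compound. Each gene was normalised to GAPDH, and the bax/bcl-2 expression ratio was reported.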

[27] = test system: HL-60; assay: Induction of apoptosis in human HL60 cells assessed as increase of caspase 9 activity at 5 uM after 12 hrs by luminometric assay; assay type: functional, cell-based; procedure, shortened: as §4
[28] = test system: HL-60; assay: Induction of apoptosis in human HL60 cells assessed as increase of caspase 8 activity at 5 uM after 12 hrs by luminometric assay; assay type: functional, cell-based; procedure, shortened: as §5
[29] = test system: HL-60; assay: Induction of apoptosis in human HL60 cells assessed as increase of caspase 3 activity at 5 uM after 18 hrs by luminometric assay; assay type: functional, cell-based; procedure, shortened: as §5
[30] = test system: HL-60; assay: Induction of apoptosis in human HL60 cells assessed as increase of caspase 8 activity at 5 uM after 24 hrs by luminometric assay; assay type: functional, cell-based; procedure, shortened: as §5
[31] = test system: 518A2; assay: Induction of apoptosis in human 518A2 cells assessed as increase of caspase 8 activity at 5 uM after 6 hrs by luminometric assay; assay type: functional, cell-based; procedure, shortened: as §5
[32] = test system: 518A2; assay: Induction of apoptosis in human 518A2 cells assessed as increase of caspase 3 activity at 5 uM after 8 hrs by luminometric assay; assay type: functional, cell-based; procedure, shortened: as §5

Row | SMILES | IC50 [1] [µM] | IC50 [2] [µM] | IC50 [3] [µM] | IC50 [4] [µM] | IC50 [5] [µM] | IC50 [6] [µM] | IC50 [7] [µM] | Activity [8] [%] | IC50 [9] [µM] | Activity [10] [%] | Activity [11] [%] | IC50 [12] [µM] | Activity [13] [%] | IC50 [14] [µM] | IC50 [15] [µM] | Activity [16] [%] | Activity [17] [%] | Activity [18] [%] | Activity [19] [%] | IC50 [20] [µM] | further results
1 | COc1cccc2c1C(=O)c1c(O)c3c(c(O)c1C2=O)C[C@@](O)(/C(CO)=N/NC(=O)CCCCC(=O)O[C@@H]1C[C@H](C)CC[C@H]1C(C)C)C[C@@H]3O[C@H]1C[C@H](N)[C@H](O)[C@H](C)O1.Cl | 23.3 | 6.7 | 0.32 | 4.7 | > 100 | 34.9 | 2.4 | 2.2 | 0.33 | 82 | 5.7 | 0.33 | 79 | 0.42 | 0.39 | 1.5 | 93 | 1 | 66 | 1.2 | 
2 | COc1cccc2c1C(=O)c1c(O)c3c(c(O)c1C2=O)C[C@@](O)(/C(CO)=N/NC(=O)CCCCCCCCCCC(=O)O[C@H]1C[C@H]2CC[C@]1(C)C2(C)C)C[C@@H]3O[C@H]1C[C@H](N)[C@H](O)[C@H](C)O1.Cl | 24.2 | 6.3 | 0.19 | 3.8 | 68.8 | 20.7 | 1.8 | 2.7 | 0.19 | 66 | 7.9 | 0.13 | 73 | 0.23 | 0.23 | 3.8 | 78 | 1.8 | 65 | 0.57 | 
3 | COc1cccc2c1C(=O)c1c(O)c3c(c(O)c1C2=O)C[C@@](O)(/C(CO)=N/NC(=O)CCCCCCCC(=O)O[C@@H]1C[C@H](C)CC[C@H]1C(C)C)C[C@@H]3O[C@H]1C[C@H](N)[C@H](O)[C@H](C)O1.Cl | 21.8 | 10.2 | 0.46 | 7.2 | 79.6 | 21.5 | 4.3 | 1.4 | 0.49 | 83 | 6.8 | 0.37 | 72 | 0.51 | 0.4 | 1.3 | 84 | 1 | 68 | 0.82 | 
4 | CC/C=C\C/C=C\C/C=C\CCCCCCCC(=O)N/N=C(\CO)[C@]1(O)Cc2c(O)c3c(c(O)c2[C@@H](O[C@H]2C[C@H](N)[C@H](O)[C@H](C)O2)C1)C(=O)c1c(OC)cccc1C3=O.Cl [DOXORUBICIN LINOLENOYLHYDRAZONE HYDROCHLORIDE] | 14 | 5.7 | 0.14 | 4.3 | 40.8 | 20.5 | 3.6 | 2.9 | 1.2 | 120 | 3 | 0.81 | 96 | 0.32 | 5.1 | 45.1 | 103 | 1 | 71 | 7.4 | Activity [21]: Active; Activity [22]: Active; Activity [23]: Active; Activity [24]: Active; Activity [25]: inactive; Activity [26]: Active
5 | CCCCC/C=C\C/C=C\CCCCCCCC(=O)N/N=C(\CO)[C@]1(O)Cc2c(O)c3c(c(O)c2[C@@H](O[C@H]2C[C@H](N)[C@H](O)[C@H](C)O2)C1)C(=O)c1c(OC)cccc1C3=O.Cl [DOXORUBICIN LINOLEYLHYDRAZONE HYDROCHLORIDE] | 19.7 | 40.5 | 1.6 | 20.3 | 29.6 | 18.7 | 9.9 | 1.6 | 2.8 | 80 | 1.4 | 3.8 | 97 | 1.8 | 5.6 | 2.3 | 88 | 0.4 | 87 | 2.9 | 
6 | COc1cccc2c1C(=O)c1c(O)c3c(c(O)c1C2=O)C[C@@](O)(/C(CO)=N/NC(=O)CC(=O)O[C@@H]1C[C@H](C)CC[C@H]1C(C)C)C[C@@H]3O[C@H]1C[C@H](N)[C@H](O)[C@H](C)O1.Cl [DOXORUBICIN MENTHOXYCARBONYLACETYLHYDRAZONE HYDROCHLORIDE] | 10.3 | 8.4 | 0.14 | 3.8 | 17.8 | 18.4 | 2.7 | 3 | 0.26 | 93 | 11.2 | 0.23 | 61 | 0.54 | 0.57 | 16.2 | 76 | 3.8 | 36 | 0.71 | Activity [27]: Active; Activity [28]: Active; Activity [23]: Active; Activity [29]: Active; Activity [30]: Active; Activity [24]: Active; Activity [31]: Active; Activity [26]: Active; Activity [32]: Active
7 | CCCCCCCC/C=C\CCCCCCCC(=O)N/N=C(\CO)[C@]1(O)Cc2c(O)c3c(c(O)c2[C@@H](O[C@H]2C[C@H](N)[C@H](O)[C@H](C)O2)C1)C(=O)c1c(OC)cccc1C3=O.Cl [DOXORUBICIN OLEYLHYDRAZONE HYDROCHLORIDE] | 12.7 | 14.6 | 0.42 | 6.2 | 32.5 | 17.7 | 6.6 | 2.8 | 0.56 | 96 | 4 | 0.56 | 99 | 0.39 | 1.2 | 4.4 | 103 | 0.6 | 104 | 0.67 | 
